ChEMBL document CHEMBL1157857, “Synthesis and antimicrobial of new anthraquinone derivatives incorporating pyrazole moiety” (2010)

Assays:
Type in all cases: functional
Pseudomonas aeruginosa = assay: Antibacterial activity against Pseudomonas aeruginosa at 2 mg/ml after 24 hrs by agar diffusion method; settings: read-out: DIZ
How it was run: (§1)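 Bacteria grown on nutrient agar, incubated 24 h; inhibition zone diameter measured as activity read-out. Three replicate plates per compound. DMSO-only control included for each organism. Ampicillin, chloramphenicol and cloxacillin used at 2 mg/mL as reference drugs.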

[1] = tested on: Staphylococcus epidermidis; assay: Antibacterial activity against Staphylococcus epidermidis at 2 mg/ml after 24 hrs by agar diffusion method; settings: read-out: DIZ; how it was run: as §1
Fusarium solani = assay: Antifungal activity against Fusarium solani at 2 mg/ml after 7 days by agar diffusion method; settings: 168 h, read-out: DIZ
How it was run: (§2)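 Fungi tested on potato dextrose agar, incubated seven days; diameter of inhibition zone recorded as activity measure. Three plates per compound as replicates. DMSO without test compound served as control for each organism. Reference drugs (ampicillin, chloramphenicol, cloxacillin) used at 2 mg/mL.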

Alternaria solani = assay: Antifungal activity against Alternaria solani at 2 mg/ml after 7 days by agar diffusion method; settings: 168 h, read-out: DIZ; how it was run: as §2

Structure (SMILES)	zone of inhibition at 2000 µg/mL (Pseudomonas aeruginosa) [mm]	zone of inhibition at 2000 µg/mL [1] [mm]	zone of inhibition at 2000 µg/mL (Fusarium solani) [mm]	zone of inhibition at 2000 µg/mL (Alternaria solani) [mm]
Cc1nn(-c2ccccc2)c2c1cnc1c(C(=O)Nc3ccc4c(c3)C(=O)c3ccccc3C4=O)c(Nc3ccccc3)nn12	19	17	14	
Cc1ccc(C)n1-c1n[nH]c(Nc2ccccc2)c1C(=O)Nc1ccc2c(c1)C(=O)c1ccccc1C2=O	16	19		
O=C1c2ccccc2C(=O)c2cc(-n3cnc4n[nH]c(Nc5ccccc5)c4c3=O)ccc21	20	15		11
Cc1cc(C)n2nc(Nc3ccccc3)c(C(=O)Nc3ccc4c(c3)C(=O)c3ccccc3C4=O)c2n1	17	20	13	14
CS/C(Nc1ccccc1)=C(\C#N)C(=O)Nc1ccc2c(c1)C(=O)c1ccccc1C2=O	13	12		12
COc1ccc(-c2ccnc3c(C(=O)Nc4ccc5c(c4)C(=O)c4ccccc4C5=O)c(Nc4ccccc4)nn23)cc1	20	21	15	17
Cc1c(N/C(Nc2ccccc2)=C(\C#N)C(=O)Nc2ccc3c(c2)C(=O)c2ccccc2C3=O)c(=O)n(-c2ccccc2)n1C	22	24	16	21
Nc1n[nH]c(Nc2ccccc2)c1C(=O)Nc1ccc2c(c1)C(=O)c1ccccc1C2=O	14	11	16	14
Cc1cc(C)c2c(N/N=C(/C#N)C(=O)Nc3ccc4c(c3)C(=O)c3ccccc3C4=O)n[nH]c2n1	27	19	13	18
Cc1cc(C)c2c(n1)nn1c(N)c(C(=O)Nc3ccc4c(c3)C(=O)c3ccccc3C4=O)nnc21	21	14	17	19
CN(C)/C=C(\C#N)C(=O)Nc1ccc2c(c1)C(=O)c1ccccc1C2=O	14		12	
O=C(N[C@H](CO)[C@H](O)c1ccc([N+](=O)[O-])cc1)C(Cl)Cl [CHLORAMPHENICOL]	24	27	17	18
CC1(C)S[C@@H]2[C@H](NC(=O)[C@H](N)c3ccccc3)C(=O)N2[C@H]1C(=O)O [AMPICILLIN]	21	19	17	19
O=C1c2ccccc2C(=O)c2cc(NC(=O)c3c(Nc4ccccc4)nn4c5c(cnc34)CCc3ccccc3-5)ccc21	20	25	14	22
Cc1onc(-c2ccccc2Cl)c1C(=O)N[C@@H]1C(=O)N2[C@@H]1SC(C)(C)[C@@H]2C(=O)O [CLOXACILLIN]	30	22	22	20
Nc1n[nH]cc1C(=O)Nc1ccc2c(c1)C(=O)c1ccccc1C2=O	16	22	16	17
